Most compounds without a hit are left out; they make up all but 2.6% or so of the library.
CHT block: inhibits the human high affinity choline transporter; Q9GZV3; CHT-expressing cells, membrane potential dye, choline response; hits give low values; B-score at 10 µM; 310,000 compounds, 0.86% hits; AID 488975;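 active = B-score over 3 SD under the library average, and starting fluorescence ratio not unusually high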;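 also: choline stimulus applied at its EC90 after an EC20 pre-addition; B-score computed on integrated fluorescence ratio after choline addition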
Target sequence (Q9GZV3 whole entry, looked up): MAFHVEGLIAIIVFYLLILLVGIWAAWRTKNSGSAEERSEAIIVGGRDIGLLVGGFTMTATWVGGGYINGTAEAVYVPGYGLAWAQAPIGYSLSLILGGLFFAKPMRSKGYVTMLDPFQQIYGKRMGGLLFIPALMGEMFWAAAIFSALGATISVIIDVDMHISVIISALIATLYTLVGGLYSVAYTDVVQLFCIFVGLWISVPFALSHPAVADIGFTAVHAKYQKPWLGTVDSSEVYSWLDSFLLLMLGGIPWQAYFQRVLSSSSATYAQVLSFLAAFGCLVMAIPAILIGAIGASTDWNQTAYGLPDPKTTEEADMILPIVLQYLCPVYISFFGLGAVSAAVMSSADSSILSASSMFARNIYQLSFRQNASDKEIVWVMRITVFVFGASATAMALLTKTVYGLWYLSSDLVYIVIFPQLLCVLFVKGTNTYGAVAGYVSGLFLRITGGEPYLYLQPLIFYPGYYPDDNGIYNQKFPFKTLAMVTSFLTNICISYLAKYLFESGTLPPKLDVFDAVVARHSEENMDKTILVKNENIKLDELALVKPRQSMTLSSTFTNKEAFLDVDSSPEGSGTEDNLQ
T cruzi inh: T. cruzi replication inhibition. T. cruzi beta-gal in NIH3T3, luminescence, 90 h. inhibition, % (concentration not given with the values). 300,000 compounds, 1.4% hits;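 active = mean inhibition across valid replicates above about 55%, limit read from the data; inconclusive = mean below that limit but half or more replicates reach it; inactive = mean below it, under half of replicates reach it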;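 also: signal also drops with host cell toxicity which is not excluded here; higher percent means less beta-gal luminescence so fewer parasites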
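System – NIH/3T3 host cells with β-galactosidase reporter T. cruzi · Doses – single 50 nL compound addition per well in DMSO · Reagent – 5000 T. cruzi trypomastigotes/well · Medium – Low-serum DMEM with 2% FBS · Timing – ≥90 h infection period, 3 h prior cell attachment · Evaluation – parasite load inhibition, % · Technique – GalScreen luminescence, 60 min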
CHT allo act: human CHT allosteric activation; Q9GZV3; CHT-expressing cells, membrane potential dye, choline EC20; hits give high values; LV-AA mutant CHT in HEK293 cells; B-score at 10 µM; 310,000 compounds, 0.49% hits;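 active = initial fluorescence not abnormally high and integrated response B-score, plate-corrected, over 3 SD above library mean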
PolyA inhibitor: inhibitors of polyadenylation in S. cerevisiae. S. cerevisiae SKY197-pL101 polyadenylation reporter, beta-gal luminescence; efflux-impaired pdr1/pdr3 knockout yeast; score 100 = 6 SD above DMSO. activity score, % at 12 µM. 300,000 compounds, 0.02% hits. AID 1875;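 active = lowest replicate activity score at least 50, where 100 means six control SD above control mean; inconclusive = lowest score under 50 but half or more replicates reach 50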;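 also: yeast exposed to compound for 9 h at 30 °C; higher score means more reporter readthrough which indicates perturbed polyadenylation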
Of the large screens only hits and unclear results are named; the others gave an inactive call.

CN(C)CCCn1c2c(c(SCC(=O)Nc3cccc4ccccc34)nc1=O)CCC2	T cruzi inh 57
O=C(Nc1nc2ccccc2n1CCN1CCOCC1)c1cn(-c2ccccc2)nc1-c1ccccc1	T cruzi inh 66
Cc1ccc(CN2CCN(Cc3cccc4c3OCO4)CC2CCO)cc1 (stereo not given)	T cruzi inh 90
CC(C)CCNC(=O)C1CC(=O)N(CCc2ccccc2)C1 (stereo not given)	none
COc1ccccc1N1CCN(C(=O)C2CCCN(c3ncnc4c3nc3n4CCCCC3)C2)CC1 (stereo not given)	none
CC(=NCCc1c(C)[nH]c2ccc(OCc3ccccc3)cc12)C1=C(O)CC(c2ccccc2)CC1=O (stereo not given)	T cruzi inh 58
O=C(Nc1ccccc1F)C1CCCN1S(=O)(=O)c1cccc2nsnc12 (stereo not given)	none
CCc1cc(C(=O)NCC(C)(C)N2CCOCC2)sc1C	none
CCOC(=O)CNC(=O)Cn1cnc2c(nnn2-c2ccc(OC)cc2)c1=O	none
Cc1cccc(NC(=O)CCc2nnc3ccc(NCc4ccco4)nn23)n1	none
Cc1ccc(C23CC4CC(CC(C(=O)NN)(C4)C2)C3)cc1	none
CN(C)CCCN(C(=O)c1ccc(S(=O)(=O)N(C)C)cc1)c1nc2ccc(F)cc2s1	T cruzi inh 67
CCN(CC)CCn1c(NC(=O)c2ccc(C(F)(F)F)cc2)nc2ccccc21	T cruzi inh 62
COc1cccc(-n2c(CN3CCN(c4cccc(C)c4)C(C)C3)nc3ccc([N+](=O)[O-])cc3c2=O)c1 (stereo not given)	T cruzi inh 59
O=[N+]([O-])c1cccc(-c2nc(-c3ccccc3)c(-c3cccs3)[nH]2)c1	none
COc1ccccc1NS(=O)(=O)c1cccc(NC(=O)Nc2cccc(Cl)c2)c1	T cruzi inh 62
N#Cc1ccsc1NC(=O)c1cnccn1	none
CCCCCc1cc(=O)oc2c(C(CCN3CCCC(C)C3)c3cc(OC)c(OC)c(OC)c3)c(OC)cc(OC)c12 (stereo not given)	none
Oc1ccc(N=Nc2ccccc2C(F)(F)F)c2cccnc12	T cruzi inh 55
O=C(Nc1cccc(N=Cc2cc(Cl)cc(Br)c2O)c1)c1ccco1	CHT block -7.1
Cc1cc(C)nc(SC2=CS(=O)(=O)c3ccccc32)n1	none
CNC(=O)c1nnsc1S(=O)(=O)c1ccc(Cl)cc1	T cruzi inh 60 (no result: CHT block, CHT allo act)
NC(=O)CC(NC(=O)c1cccc(Br)c1)c1ccc(NC2CCN(Cc3ccccc3)CC2)c([N+](=O)[O-])c1 (stereo not given)	none
Cc1ccc(OCC(=O)Nc2ccon2)c([N+](=O)[O-])c1	none
COc1ccc2c(c1)C(C)=CC(C)(C)N2S(=O)(=O)c1ccc(NC(C)=O)cc1	none
COc1cccc(CN2CCN(Cc3c(C)nn(C(C)C)c3C)CC2CCO)c1 (stereo not given)	T cruzi inh 71
Cc1cc(C)nc(NC(=NCCc2c[nH]c3ccccc23)NC(=O)Nc2ccc(Cl)c(Cl)c2)n1	T cruzi inh 62
N=c1c(S(=O)(=O)c2ccccc2)cc2c(=O)n3ccccc3nc2n1Cc1cccnc1	none
COc1ccc(/C=C2/SC(=O)N(CC(O)Cn3c4ccccc4c4ccccc43)C2=O)cc1 (stereo not given)	none
Cc1ccc(N=Nc2ccc(O)c3ncccc23)cc1	T cruzi inh 57
CCC(C)n1c(=N)c(C#N)cc2c(=O)n3cc(C)ccc3nc21 (stereo not given)	none
Cc1ccccc1-c1nnc(SCC(=O)N(C)c2c(N)n(Cc3ccccc3)c(=O)[nH]c2=O)n1C	none
Cc1ccc(C(C)C)cc1OCC(=O)Nc1ccc(N2CCCCC2)cc1	T cruzi inh 63
Cc1nc2c(ccc3nc(NC(=O)c4ccc5c(c4)OCCO5)sc32)s1	T cruzi inh 57
Cn1cc(CCNC(=O)CC2C(=O)NCCN2CC(c2ccccc2)c2ccccc2)cn1 (stereo not given)	none
COc1ccc(OC)c(NC(=O)COc2coc(CN3CCc4ccccc43)cc2=O)c1	none
Cc1ccn2c(Nc3ccccc3)c(-c3ccccn3)nc2c1	T cruzi inh 62
O=C(Nc1ccc(-c2csc(Nc3ccc(Cl)cc3)n2)cc1)c1cccc(C(F)(F)F)c1	T cruzi inh 68
CCN1/C(=C/c2sc(-c3ccccc3C)c[n+]2C)Sc2ccccc21	T cruzi inh 66 (no result: CHT block, CHT allo act)
SC(COCc1ccccc1)CN1CCN(Cc2ccc3c(c2)OCO3)CC1 (stereo not given)	T cruzi inh 55
COC(=O)c1sc(N/N=C/c2ccc(C(C)C)cc2)nc1C	T cruzi inh 64
COc1ccccc1-c1nnc(SC)n1C	none
COc1ccc(C(CNC(=O)c2oc3ccc(Br)cc3c2C)N2CCCCC2)cc1 (stereo not given)	T cruzi inh 55
O=C(Oc1c(-c2ccccc2)c(=O)n2c3c(cccc13)CC2)c1cccc([N+](=O)[O-])c1	PolyA inhibitor 67
Nc1c(C(=O)c2ccccc2)sc2nsc(SCCN3CCCC3)c12	T cruzi inh 55
O=C(Nc1ccc2c(c1)OCO2)c1cc(-c2ccc(O)cc2)on1	T cruzi inh 55
CCC(=O)/C=C1/Sc2ccccc2N1CC	none
Cc1c(Cl)c(C(=O)Nc2nc3ccccc3n2CCN2CCCCC2)nn1C	CHT allo act 9.7
CN(Cc1ccco1)S(=O)(=O)c1csc(C(N)=O)c1	none
O=C(OCC(=O)N1CCCC1=O)c1nc(Cl)c(Cl)c(Cl)c1Cl	CHT block -5
Cc1nc(C)c(C(=O)N2CCCC(C(=O)c3cc(F)ccc3F)C2)s1 (stereo not given)	none
O=C(COc1ccc(/C=N/NC(=O)c2cc3ccccc3o2)cc1Cl)Nc1ccccc1	T cruzi inh 73
CCC(C)C(=O)Nc1nnc(SCC(=O)NC(C)(C)C)s1 (stereo not given)	none
Cc1ccn2c(=O)nc(SCC(=O)N3CCCC3)nc2c1	none
Fc1ccc(NC(=S)Nc2ccc(Cl)cc2)cc1	none
Cc1noc(NS(=O)(=O)c2ccc(NC(=O)c3cnc4scc(C)n4c3=O)cc2)c1C	none
CC1Cc2ccccc2N1C(=O)CSc1nc2c(c(=O)n(C)c(=O)n2C)n1Cc1ccccc1 (stereo not given)	T cruzi inh 57
COc1ccc(N2CCN(C(=O)c3ccc(COc4ccc([N+](=O)[O-])cc4)o3)CC2)cc1	none (no result: CHT block, CHT allo act)
O=C(Nc1ccccc1Oc1ccsc1C(=O)O)c1ccccc1F	none
COc1ccc(CC(=O)Nc2ccc(S(=O)(=O)N3CCCCC3)cc2)cc1OC	none
CC(C)(C)C(=O)NCCc1nc(-c2ccccc2)no1	none
CCN1CCN(CCNC(=O)C2CCCN(Cc3nc(-c4cccc(Cl)c4)oc3C)C2)CC1 (stereo not given)	none
CN1CCN(C(CNC(=O)C(=O)Nc2ccc3c(c2)OCCO3)c2ccc(F)cc2)CC1 (stereo not given)	T cruzi inh 62

Compound activity as filed in PubChem.
